From ChEMBL document CHEMBL1123499, “Synthesis, saludiuretic, and antihypertensive activity of 6,7-disubstituted 1(2H)- and 3,4-dihydro-1(2H)-phthalazinones” (1986)

Legend:
Rattus norvegicus [1] = organism: Rattus norvegicus; experiment: Saluretic activity in rats after 5-24 hours, as potassium ion concentration in urine; format: functional
Method in brief: (§1)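 Male Sabra rats (170-200 g), fasted 18 h, dosed orally 50 mg/kg in saline at 25 mL/kg, eight per compound, two per metabolic cage, no food or water. Urine collected 5 and 24 h after dosing and centrifuged. Chloride titrated with Hg(NO3)2/diphenylcarbazone after HNO3 acidification; Na+ and K+ by atomic absorption.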

Rattus norvegicus [2] = organism: Rattus norvegicus; experiment: Diuretic activity in rats at time intervals of 0-5 hours; format: functional, Urine
Method in brief: (§2)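 Male Sabra rats (170-200 g), starved 18 h, given 50 mg/kg by stomach tube in saline (25 mL/kg load), eight per compound, saline and furosemide controls run alongside. Held two per metabolic cage at 22 °C without food or water. Urine volume measured at 5 and 24 h collections.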

Rattus norvegicus [3] = organism: Rattus norvegicus; experiment: Saluretic activity in rats after 5-24 hours, as sodium ion concentration in urine; format: functional; method in brief: as §1
Rattus norvegicus [4] = organism: Rattus norvegicus; experiment: Diuretic activity in rats at time intervals of 0-24 hours; format: functional, Urine; method in brief: as §2
Rattus norvegicus [5] = organism: Rattus norvegicus; experiment: Saluretic activity in rats after 0-24 hours, as potassium ion concentration in urine; format: functional; method in brief: as §1
Rattus norvegicus [6] = organism: Rattus norvegicus; experiment: Saluretic activity in rats after 5-24 hours, as chloride ion concentration in urine; format: functional; method in brief: as §1
Rattus norvegicus [7] = organism: Rattus norvegicus; experiment: Saluretic activity in rats after 0-24 hours, as chloride ion concentration in urine; format: functional; method in brief: as §1
Rattus norvegicus [8] = organism: Rattus norvegicus; experiment: Saluretic activity in rats after 0-5 hours, as chloride ion concentration in urine; format: functional; method in brief: as §1
Rattus norvegicus [9] = organism: Rattus norvegicus; experiment: Saluretic activity in rats after 0-5 hours, as sodium ion concentration in urine; format: functional; method in brief: as §1
Rattus norvegicus [10] = organism: Rattus norvegicus; experiment: Saluretic activity in rats after 0-24 hours, as sodium ion concentration in urine; format: functional; method in brief: as §1
Rattus norvegicus [11] = organism: Rattus norvegicus; experiment: Saluretic activity in rats after 0-5 hours, as ratio of Na+/K+ ion concentration in urine; format: functional; method in brief: as §1
Rattus norvegicus [12] = organism: Rattus norvegicus; experiment: Saluretic activity in rats after 5-24 hours, as ratio of Na+/K+ ion concentration in urine; format: functional; method in brief: as §1
Rattus norvegicus [13] = organism: Rattus norvegicus; experiment: Diuretic activity in rats at time intervals of 5-24 hours; format: functional, Urine; method in brief: as §2
Rattus norvegicus [14] = organism: Rattus norvegicus; experiment: Saluretic activity in rats after 0-24 hours, as ratio of Na+/K+ ion concentration in urine; format: functional; method in brief: as §1
Rattus norvegicus [15] = organism: Rattus norvegicus; experiment: Saluretic activity in rats after 0-5 hours, as potassium ion concentration in urine; format: functional; method in brief: as §1
Rattus norvegicus [16] = organism: Rattus norvegicus; experiment: Compound was tested for antihypertensive activity in rat after 4 hr postdose; format: functional
Method in brief: (§3)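 DOCA/saline hypertensive Sprague-Dawley rats (250-350 g), six per group, given 10 mg/kg doca s.c. daily with saline until systolic BP reached 170 mmHg (usually 3-4 weeks). Oral 25 mg/kg in 5 mL/kg 1% methylcellulose. Systolic BP by tail-cuff before and 1, 4, 24 h after; drop reported as mean ± SD.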

Rattus norvegicus [17] = organism: Rattus norvegicus; experiment: Compound was tested for antihypertensive activity in rat after 24 hr postdose; format: functional; method in brief: as §3
Rattus norvegicus [18] = organism: Rattus norvegicus; experiment: Compound was tested for antihypertensive activity in rat after 1 hr postdose; format: functional; method in brief: as §3

`NS(=O)(=O)c1cc2cnnc(O)c2cc1Cl` gave a Saluretic activity (Rattus norvegicus [1]) of 3.19 m equiv kg-1, a Diuretic activity (Rattus norvegicus [2]) of 5.6 mL and a Saluretic activity (Rattus norvegicus [3]) of 4.3 m equiv kg-1. For the same compound, the Diuretic activity (Rattus norvegicus [4]) was 8.8 mL, the Saluretic activity (Rattus norvegicus [5]) was 5.7 m equiv kg-1 and the Saluretic activity (Rattus norvegicus [6]) was 5.02 m equiv kg-1. The Saluretic activity (Rattus norvegicus [7]) was 9.12 m equiv kg-1, the Saluretic activity (Rattus norvegicus [8]) was 4.1 m equiv kg-1 and the Saluretic activity (Rattus norvegicus [9]) was 6.14 m equiv kg-1. For the same compound, the Saluretic activity (Rattus norvegicus [10]) was 10.44 m equiv kg-1, the Ratio (Rattus norvegicus [11]) was 2.44 and the Ratio (Rattus norvegicus [12]) was 1.35. It also gave a Diuretic activity (Rattus norvegicus [13]) of 3.2 mL, a Ratio (Rattus norvegicus [14]) of 1.83 and a Saluretic activity (Rattus norvegicus [15]) of 2.51 m equiv kg-1.
For `NS(=O)(=O)c1cc2c(cc1Cl)CNNC2=O`, the Saluretic activity (Rattus norvegicus [1]) was 3.45 m equiv kg-1, the Diuretic activity (Rattus norvegicus [2]) was 6.5 mL and the Saluretic activity (Rattus norvegicus [3]) was 4.36 m equiv kg-1. It also gave a Diuretic activity (Rattus norvegicus [4]) of 12.7 mL, a Saluretic activity (Rattus norvegicus [5]) of 5.63 m equiv kg-1 and a Saluretic activity (Rattus norvegicus [6]) of 4.16 m equiv kg-1. For the same compound, the “Decrease in blood pressure” value (Rattus norvegicus [16]) was 31 mmHg, the Saluretic activity (Rattus norvegicus [7]) was 12.48 m equiv kg-1 and the Saluretic activity (Rattus norvegicus [8]) was 8.32 m equiv kg-1. For the same compound, the “Decrease in blood pressure” value (Rattus norvegicus [17]) was 27 mmHg, the Saluretic activity (Rattus norvegicus [9]) was 6.55 m equiv kg-1 and the Saluretic activity (Rattus norvegicus [10]) was 10.91 m equiv kg-1. It also gave a Ratio (Rattus norvegicus [11]) of 3, a Ratio (Rattus norvegicus [12]) of 1.27 and a Diuretic activity (Rattus norvegicus [13]) of 6.2 mL. The Ratio (Rattus norvegicus [14]) was 1.94, the “Decrease in blood pressure” value (Rattus norvegicus [18]) was 24.7 mmHg and the Saluretic activity (Rattus norvegicus [15]) was 2.18 m equiv kg-1.
`NS(=O)(=O)c1cc2c(cc1Cl)CNN(Cc1ccccc1)C2=O` was tested, and the Saluretic activity (Rattus norvegicus [1]) was 4.18 m equiv kg-1, the Diuretic activity (Rattus norvegicus [2]) was 6.6 mL and the Saluretic activity (Rattus norvegicus [3]) was 5.7 m equiv kg-1. For the same compound, the Diuretic activity (Rattus norvegicus [4]) was 13.2 mL, the Saluretic activity (Rattus norvegicus [5]) was 6.79 m equiv kg-1 and the Saluretic activity (Rattus norvegicus [6]) was 5 m equiv kg-1. For the same compound, the Saluretic activity (Rattus norvegicus [7]) was 13.69 m equiv kg-1, the Saluretic activity (Rattus norvegicus [8]) was 8.69 m equiv kg-1 and the Saluretic activity (Rattus norvegicus [9]) was 6.9 m equiv kg-1. The Saluretic activity (Rattus norvegicus [10]) was 12.6 m equiv kg-1, the Ratio (Rattus norvegicus [11]) was 2.65 and the Ratio (Rattus norvegicus [12]) was 1.36. For the same compound, the Diuretic activity (Rattus norvegicus [13]) was 6.6 mL, the Ratio (Rattus norvegicus [14]) was 1.86 and the Saluretic activity (Rattus norvegicus [15]) was 2.61 m equiv kg-1.
`NS(=O)(=O)c1cc2c(=O)n(-c3cccc(C(F)(F)F)c3)ncc2cc1Cl` gave a Saluretic activity (Rattus norvegicus [1]) of 3.04 m equiv kg-1, a Diuretic activity (Rattus norvegicus [2]) of 2.2 mL and a Diuretic activity (Rattus norvegicus [4]) of 6.6 mL. The Saluretic activity (Rattus norvegicus [5]) was 4.31 m equiv kg-1, the Saluretic activity (Rattus norvegicus [9]) was 2.18 m equiv kg-1 and the Saluretic activity (Rattus norvegicus [10]) was 6.25 m equiv kg-1. For the same compound, the Ratio (Rattus norvegicus [11]) was 1.72, the Ratio (Rattus norvegicus [12]) was 1.33 and the Diuretic activity (Rattus norvegicus [13]) was 4.4 mL. The Ratio (Rattus norvegicus [14]) was 1.45 and the Saluretic activity (Rattus norvegicus [15]) was 1.27 m equiv kg-1.
`CN1NCc2cc(S(N)(=O)=O)c(Cl)cc2C1=O` showed a Saluretic activity (Rattus norvegicus [1]) of 3 m equiv kg-1, a Diuretic activity (Rattus norvegicus [2]) of 2.7 mL and a Saluretic activity (Rattus norvegicus [3]) of 4.94 m equiv kg-1. The Diuretic activity (Rattus norvegicus [4]) was 6.1 mL, the Saluretic activity (Rattus norvegicus [5]) was 4.35 m equiv kg-1 and the Saluretic activity (Rattus norvegicus [6]) was 5.29 m equiv kg-1. For the same compound, the Saluretic activity (Rattus norvegicus [7]) was 8.05 m equiv kg-1, the Saluretic activity (Rattus norvegicus [8]) was 2.76 m equiv kg-1 and the Saluretic activity (Rattus norvegicus [9]) was 2.41 m equiv kg-1. For the same compound, the Saluretic activity (Rattus norvegicus [10]) was 7.35 m equiv kg-1, the Ratio (Rattus norvegicus [11]) was 1.78 and the Ratio (Rattus norvegicus [12]) was 1.64. For the same compound, the Diuretic activity (Rattus norvegicus [13]) was 3.4 mL, the Ratio (Rattus norvegicus [14]) was 1.69 and the Saluretic activity (Rattus norvegicus [15]) was 1.35 m equiv kg-1.
`NS(=O)(=O)c1cc2c(cc1Cl)C(=O)N(Cc1ccccc1)NC2` was tested, and the Saluretic activity (Rattus norvegicus [1]) was 3.29 m equiv kg-1, the Diuretic activity (Rattus norvegicus [2]) was 4 mL and the Saluretic activity (Rattus norvegicus [3]) was 5.5 m equiv kg-1. For the same compound, the Diuretic activity (Rattus norvegicus [4]) was 7.6 mL, the Saluretic activity (Rattus norvegicus [5]) was 5.21 m equiv kg-1 and the Saluretic activity (Rattus norvegicus [6]) was 5.39 m equiv kg-1. It also gave a Saluretic activity (Rattus norvegicus [7]) of 10.53 m equiv kg-1, a Saluretic activity (Rattus norvegicus [8]) of 5.14 m equiv kg-1 and a Saluretic activity (Rattus norvegicus [9]) of 4.01 m equiv kg-1. For the same compound, the Saluretic activity (Rattus norvegicus [10]) was 9.51 m equiv kg-1, the Ratio (Rattus norvegicus [11]) was 2.1 and the Ratio (Rattus norvegicus [12]) was 1.67. The Diuretic activity (Rattus norvegicus [13]) was 3.6 mL, the Ratio (Rattus norvegicus [14]) was 1.83 and the Saluretic activity (Rattus norvegicus [15]) was 1.92 m equiv kg-1.
`NS(=O)(=O)c1cc2c(=O)n(Cc3ccco3)ncc2cc1Cl` was tested, and the Saluretic activity (Rattus norvegicus [1]) was 2.16 m equiv kg-1, the Diuretic activity (Rattus norvegicus [2]) was 1.8 mL and the Saluretic activity (Rattus norvegicus [3]) was 2.4 m equiv kg-1. For the same compound, the Diuretic activity (Rattus norvegicus [4]) was 2.8 mL, the Saluretic activity (Rattus norvegicus [5]) was 3.74 m equiv kg-1 and the Saluretic activity (Rattus norvegicus [6]) was 1.46 m equiv kg-1. It also gave a Saluretic activity (Rattus norvegicus [7]) of 5.26 m equiv kg-1, a Saluretic activity (Rattus norvegicus [8]) of 3.8 m equiv kg-1 and a Saluretic activity (Rattus norvegicus [9]) of 3.68 m equiv kg-1. For the same compound, the Saluretic activity (Rattus norvegicus [10]) was 6.08 m equiv kg-1, the Ratio (Rattus norvegicus [11]) was 2.83 and the Ratio (Rattus norvegicus [12]) was 1.11. The Diuretic activity (Rattus norvegicus [13]) was 1 mL, the Ratio (Rattus norvegicus [14]) was 1.63 and the Saluretic activity (Rattus norvegicus [15]) was 1.58 m equiv kg-1.
